For assay [1], the target named is T1, Peroxisome proliferator-activated receptor alpha (Homo sapiens, UniProt Q07869).
T1 sequence (Q07869 whole entry): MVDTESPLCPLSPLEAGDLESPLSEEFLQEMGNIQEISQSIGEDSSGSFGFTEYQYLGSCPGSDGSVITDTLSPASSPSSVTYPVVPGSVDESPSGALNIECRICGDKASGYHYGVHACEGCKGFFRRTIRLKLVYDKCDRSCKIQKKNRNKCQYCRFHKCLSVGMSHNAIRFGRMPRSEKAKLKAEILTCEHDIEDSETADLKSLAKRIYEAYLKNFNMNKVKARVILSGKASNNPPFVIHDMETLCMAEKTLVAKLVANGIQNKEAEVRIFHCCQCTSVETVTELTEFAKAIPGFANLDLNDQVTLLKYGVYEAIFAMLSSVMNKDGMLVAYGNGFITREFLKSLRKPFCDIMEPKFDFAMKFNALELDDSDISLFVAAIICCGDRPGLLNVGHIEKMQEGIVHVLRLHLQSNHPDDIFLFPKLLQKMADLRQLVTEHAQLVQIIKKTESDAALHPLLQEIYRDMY
The experiment in a line: Transactivation of GAL4-fused human PPARalpha ligand binding domain expressed in HepG2 cells after 20 hrs by luciferase reporter gene assay. Type of assay: cell-based. A digest of the protocol: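 HepG2 cells transiently transfected (calcium phosphate) with Gal4–PPARα-LBD or Gal4–PPARγ-LBD (30 ng), five-Gal4-element TK-luciferase reporter (100 ng) and pCMVβgal (250 ng). 4 h post-transfection, triplicate 20 h ligand treatment up to 10 μM; luciferase read, β-galactosidase measured with ONPG.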
(In general: In a reporter assay the amount or activity of a reporter protein is the signal.)

Assay [2] deals with T2, Peroxisome proliferator-activated receptor gamma (Homo sapiens, UniProt P37231).
T2 sequence (P37231 whole entry): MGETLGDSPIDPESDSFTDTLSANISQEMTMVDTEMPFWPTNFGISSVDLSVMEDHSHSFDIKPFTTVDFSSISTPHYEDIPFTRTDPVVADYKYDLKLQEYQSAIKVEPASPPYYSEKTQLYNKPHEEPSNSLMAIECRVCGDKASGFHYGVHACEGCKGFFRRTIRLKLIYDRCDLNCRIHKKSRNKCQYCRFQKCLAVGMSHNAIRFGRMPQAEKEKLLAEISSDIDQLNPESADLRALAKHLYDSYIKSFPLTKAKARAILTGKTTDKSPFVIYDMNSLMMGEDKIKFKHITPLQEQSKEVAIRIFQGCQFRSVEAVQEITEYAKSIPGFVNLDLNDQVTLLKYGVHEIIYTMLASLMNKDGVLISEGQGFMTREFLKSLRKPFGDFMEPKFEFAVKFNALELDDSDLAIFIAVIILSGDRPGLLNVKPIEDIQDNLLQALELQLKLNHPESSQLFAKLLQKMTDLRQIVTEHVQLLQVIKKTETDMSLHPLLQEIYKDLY
The experiment in a line: Transactivation of GAL4-fused human PPARgamma ligand binding domain expressed in HepG2 cells after 20 hrs by luciferase reporter gene assay. Type of assay: cell-based.

For assay [3], the target named is T3, Peroxisome proliferator-activated receptor alpha (Homo sapiens) (UniProt Q07869).
T3 sequence (whole entry): T1 sequence (Q07869 whole entry)
Nature of the assay: Transactivation of GAL4-fused human PPARalpha ligand binding domain expressed in HepG2 cells after 20 hrs by luciferase reporter gene assay relative to WY-14643. It is filed as cell-based. In a few lines:
(§1)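 HepG2 cells transiently transfected (calcium phosphate) with Gal4–PPARα-LBD or Gal4–PPARγ-LBD (30 ng), five-Gal4-element TK-luciferase reporter (100 ng) and pCMVβgal (250 ng). 4 h post-transfection, triplicate 20 h ligand treatment up to 10 μM; luciferase read, β-galactosidase measured with ONPG. Efficacy as % of maximal fold induction by Wy-14,643 (α) or rosiglitazone (γ); experiments repeated at least twice.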

Assay [4] addresses T3, Peroxisome proliferator-activated receptor alpha (Homo sapiens). The experiment in a line: Agonist activity at PPARalpha in human HepG2 cells assessed as upregulation of CPT1 mRNA expression at 1 uM after 24 hrs by RT-PCR analysis relative to control. It is filed as cell-based. In a few lines:
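Serum-starved HepG2 cells (24 h depletion) exposed for 24 h to 1 μM ligand; untreated cells as control; Wy 14,643 (50 μM) reference. Total RNA from 1 × 10^6 cells, reverse transcribed, CAC or CPT1 transcript quantified by real-time PCR against human actin. Means ± SD of three duplicate independent experiments; one-way ANOVA, Bonferroni test versus control.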

In assay [5] the target is T4, Peroxisome proliferator-activated receptor gamma (Homo sapiens) (UniProt P37231).
T4 sequence (whole entry): T2 sequence (P37231 whole entry)
The experiment in a line: Transactivation of GAL4-fused human PPARgamma ligand binding domain expressed in HepG2 cells up to 10 uM after 20 hrs by luciferase reporter gene assay. It is filed as cell-based. In a few lines: as §1

Assay [6] concerns the target T4, Peroxisome proliferator-activated receptor gamma (Homo sapiens). Nature of the assay: Binding affinity to PPARgamma-LBD site B and site C (unknown origin) at 60 uM after 3 hrs by isothermal titration calorimetry assay. A digest of the protocol: (§2)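 ITC at 25 °C on His-tagged PPARγ LBD dialysed into 20 mM Hepes pH 8.0, 1 mM TCEP; DMSO matched (<1%). […] Conditions: ligand 400 μM into 40 μM protein (5); reverse, 400 μM protein into 40 μM ligand (6); 600 μM ligand into 60 μM protein (7); protein 47 μM pre-equilibrated 3 h 1:1 with site-A ligand, titrated with 470 μM ligand (8); reverse titration (9).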
In general terms: In ITC the heat of successive injections is recorded.

Assay [7] shares this target. The experiment in a line: Binding affinity to PPARgamma-LBD site B (unknown origin) at 600 uM after 3 hrs by isothermal titration calorimetry assay. A digest of the protocol: as §2
The target of assay [8] is T3, Peroxisome proliferator-activated receptor alpha (Homo sapiens). Nature of the assay: Agonist activity at PPARalpha in human HepG2 cells assessed as upregulation of CAC protein expression at 1 uM after 48 hrs by Western blotting analysis relative to control.
Assay [9] deals with T4, Peroxisome proliferator-activated receptor gamma (Homo sapiens). The experiment in a line: Binding affinity to PPARgamma-LBD site A and site B (unknown origin) at 40 uM after 3 hrs by isothermal titration calorimetry assay. In a few lines:
as §2

Assay [10] deals with T3, Peroxisome proliferator-activated receptor alpha (Homo sapiens). The experiment in a line: Agonist activity at PPARalpha in human HepG2 cells assessed as upregulation of CPT1 protein expression at 1 uM after 48 hrs by Western blotting analysis relative to control.
Assay [11] addresses T4, Peroxisome proliferator-activated receptor gamma (Homo sapiens). The experiment in a line: Binding affinity to PPARgamma-LBD site B (unknown origin) in presence of (S)-2-(biphenyl-4-yloxy)-3-phenylpropanoic acid at 470 uM after 3 hrs by isothermal titration calorimetry assay. In a few lines:
as §2

Assay [12] shares this target. The experiment in a line: Binding affinity to PPARgamma-LBD site A (unknown origin) at 400 uM after 3 hrs by isothermal titration calorimetry assay. A digest of the protocol: as §2
For assay [13], the target named is T3, Peroxisome proliferator-activated receptor alpha (Homo sapiens). The experiment in a line: Agonist activity at PPARalpha in human HepG2 cells assessed as upregulation of CAC mRNA expression at 1 uM after 24 hrs by RT-PCR analysis relative to control. It is filed as cell-based. A digest of the protocol:
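Total RNA from 1 × 10^6 cells, reverse transcribed, CAC or CPT1 transcript quantified by real-time PCR against human actin. Means ± SD of three duplicate independent experiments; one-way ANOVA, Bonferroni test versus control.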

Activity calls are given as the source filed them. The rule behind the calls is not given here.

Broadly, the EC50 is the midpoint of the concentration-response curve. Low values mean greater potency, high ones weaker potency. With `Cc1cc(-c2ccccc2)cc(C)c1O[C@@H](Cc1ccccc1)C(=O)O`, the concentration for a half-maximal effect (EC50) in assay [1] was determined as 1130 nM; in assay [2], 3100 nM. This compound returned an Emax in assay [3] of 61%.
For the compound `CC(C)(Sc1ccc(CCN(CCCCC2CCCCC2)C(=O)NC2CCCCC2)cc1)C(=O)O`, the outcome in [4] was Active.
As to `Cc1cccc(Nc2cc(Cl)nc(SCC(=O)O)n2)c1C`, the outcome in [5] was inactive.
Take `Cc1ccccc1-c1ccc(O[C@@H](Cc2ccccc2)C(=O)O)cc1`: the figures for the EC50 in assay [1] and in assay [2] were 67 nM and 1360 nM, respectively. The Emax in assay [3] was 155%.
For the compound `CC(C)c1ccccc1-c1ccc(OC(Cc2ccccc2)C(=O)O)cc1` (single isomer, unassigned; form 2) [listing 1 of 2 here], the result in assay [5] was Active. For the same compound, the Ka was determined as 1.3 ×10⁵ /M in assay [6] and 1.34 ×10⁵ /M in assay [7]. In addition, the Emax in [3] was determined as 145%.
For the compound `O=C(O)[C@H](Cc1ccccc1)Oc1ccc(-c2ccccc2-c2ccccc2)cc1`, the figures for the EC50 in assay [1] and in assay [2] were 44 nM and 1400 nM, respectively. Also, the Emax in assay [3] turned out to be 132%.
As to `O=C(O)[C@H](Cc1ccccc1)Oc1ccc(-c2ccccc2C(F)(F)F)cc1`, the EC50 in [1] stood at 22 nM; in [2], 1000 nM. In addition, the Emax in assay [3] is 126%.
Take `CCCCCc1ccccc1-c1ccc(OC(Cc2ccccc2)C(=O)O)cc1` (racemic): the EC50 in assay [1] was determined as 500 nM. For the same compound, the result in assay [5] was Active. In assay [3], this compound came in with an Emax of 107%.
Turning to `CC(C)c1ccccc1-c1ccc(OC(Cc2ccccc2)C(=O)O)cc1` (single isomer, unassigned; form 1) [listing 1 of 2 here], the EC50 came to 12 nM in [1] and 1000 nM in [2].
On to `Cc1cccc(C)c1-c1ccc(O[C@@H](Cc2ccccc2)C(=O)O)cc1`, for which the EC50 in [1] is 230 nM; in [2], 2540 nM. For the same compound, the Emax in assay [3] amounted to 123%.
Taken in the same sequence, the figures for `COc1ccccc1-c1ccc(O[C@@H](Cc2ccccc2)C(=O)O)cc1` were 130 nM, 2300 nM and 124%.
For the compound `Cc1cc(OC(Cc2ccccc2)C(=O)O)cc(C)c1-c1ccccc1` (racemic), the EC50 in assay [1] was found to be 2100 nM; in [2], 2040 nM. The compound further yielded an Emax in [3] of 50%.
On to `O=C(O)[C@H](Cc1ccccc1)Oc1ccc(-c2ccccc2)cc1`, for which the Emax in assay [3] amounted to 116%.
Regarding `Cc1ccc(-c2ccc(O[C@@H](Cc3ccccc3)C(=O)O)cc2)cc1`, the EC50 turned out to be 210 nM in [1] and 590 nM in [2]. In addition, the Emax in assay [3] amounted to 74%.
Taken in the same sequence, the figures for `Cc1cccc(-c2ccc(OC(Cc3ccccc3)C(=O)O)cc2)c1` (racemic) were 220 nM, 460 nM and 69%.
In the case of `CC(C)c1ccccc1-c1ccc(OC(Cc2ccccc2)C(=O)O)cc1` (single isomer, unassigned; form 1) [listing 2 of 2 here], the outcome in assay [8] and in assay [10] was Active. For the same compound, the results for the Ka in assay [9], in [11] and in assay [12] were 3.1 ×10⁵ /M, 1.87 ×10⁵ /M and 3.6 ×10⁵ /M, respectively. For the same compound, the figures for the fold change (FC) in [4] and in [13] were 2.3 and 1.5, respectively. For the same compound, the Emax in assay [3] turned out to be 147%.
Turning to `CCc1ccccc1-c1ccc(O[C@@H](Cc2ccccc2)C(=O)O)cc1`, the EC50 stood at 12 nM in [1] and 1200 nM in assay [2]. In assay [3], this compound displayed an Emax of 143%.
Taken in the same sequence, the figures for `Cc1ccccc1-c1ccc(O[C@@H](Cc2ccccc2)C(=O)O)cc1C` were 31 nM, 640 nM and 133%.
Taken in the same sequence, the figures for `Cc1cc(O[C@@H](Cc2ccccc2)C(=O)O)ccc1-c1ccccc1` were 80 nM, 700 nM and 120%.
On the same counts, the results for `O=C(O)[C@H](Cc1ccccc1)Oc1ccc(-c2ccccc2F)cc1` are 120 nM, 690 nM and 68%.
Take `CCCc1ccccc1-c1ccc(OC(Cc2ccccc2)C(=O)O)cc1` (racemic): in assay [1], the EC50 came out at 240 nM. In [5], the result was Active. In assay [3], this compound showed an Emax of 131%.
In turn, `CC(C)c1ccccc1-c1ccc(OC(Cc2ccccc2)C(=O)O)cc1` (single isomer, unassigned; form 2) [listing 2 of 2 here] returned an EC50 in assay [1] of 100 nM.
`Cc1cc(-c2ccccc2)ccc1O[C@@H](Cc1ccccc1)C(=O)O`: the EC50 is 990 nM in assay [1] and 700 nM in assay [2]. In assay [3], this compound displayed an Emax of 68%.
In turn, `O=C(O)C(Cc1ccccc1)Oc1ccc(-c2ccccc2CCc2ccccc2)cc1` (racemic) showed an EC50 in assay [1] of 280 nM. Also, the outcome in assay [5] was Active. The compound also came in with an Emax in [3] of 73%.

(Values after ChEMBL document CHEMBL2311299, “New 2-(aryloxy)-3-phenylpropanoic acids as peroxisome proliferator-activated receptor α/γ dual agonists able to upregulate mitochondrial carnitine shuttle system gene expression” (J Med Chem, 2013).)
